# In ChEMBL document CHEMBL3102784, “Salicylanilide diethyl phosphates: synthesis, antimicrobial activity and cytotoxicity” (Bioorg Med Chem, 2014):
# The source made the active and inactive calls. No cut-off for these calls is given here.
# Experiments:
# [1] = system: Trichophyton mentagrophytes; assay: Antifungal activity against Trichophyton mentagrophytes 445 after 120 hrs by broth microdilution method; format: functional; details: Trichophyton mentagrophytes, 445, 120 h
# Procedure, shortened: (§1)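 Filamentous dermatophyte tested by broth microdilution in RPMI 1640 with glutamine, fluconazole as reference. Value expressed as IC50 relative to growth control. Read at 72 and 120 h.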
# Staphylococcus aureus [2] = assay: Antibacterial activity against Staphylococcus aureus CCM 4516/08 after 24 hrs by broth microdilution method; format: functional; details: CCM 4516/08, 24 h
# Procedure, shortened: (§2)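 Broth microdilution in Mueller–Hinton broth, compounds dissolved in DMSO, tested over a dilution series from 500 downward. MIC taken as ≥95% growth reduction (IC95) versus drug-free control. Benzylpenicillin comparator. Readings at 24 and 48 h.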
# Candida albicans [3] = assay: Antifungal activity against Candida albicans ATCC 44859 after 24 hrs by broth microdilution method; format: functional; details: ATCC 44859, 24 h
# Procedure, shortened: (§3)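 Broth microdilution in RPMI 1640 with glutamine, fluconazole as reference. For yeasts, MIC is ≥80% growth reduction (IC80) versus control. For filamentous fungi, the value is expressed as IC50. Readings at 24 and 48 h.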
# Mycobacterium kansasii [4] = assay: Antimycobacterial activity against Mycobacterium kansasii 6509/96 after 7 days; format: functional; details: 6509/96, 168 h
# Procedure, shortened: (§4)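 Micromethod MIC in Šula's semisynthetic medium at 37 °C. Compounds added in DMSO at 1000 down to 0.032 µmol/L. Isoniazid standard in sterile water at 0.5–250 µmol/L. Inocula: H37Rv 10^3, M. avium 10^5, M. kansasii 10^4. Read at 14 and 21 d, plus 7 d for M. kansasii.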
# Mycobacterium kansasii [5] = assay: Antimycobacterial activity against Mycobacterium kansasii My 235/80 after 14 days; format: functional; details: My 235/80, 336 h; procedure, shortened: as §4
# Mycobacterium kansasii [6] = assay: Antimycobacterial activity against Mycobacterium kansasii 6509/96 after 21 days; format: functional; details: 6509/96, 504 h; procedure, shortened: as §4
# Mycobacterium avium [7] = assay: Antimycobacterial activity against isoniazid, rifampicin, ethambutol and ofloxacin-resistant Mycobacterium avium My 330/88 after 14 days; format: functional; details: My 330/88, 336 h; procedure, shortened: as §4
# Aspergillus fumigatus [8] = assay: Antifungal activity against Aspergillus fumigatus 231 after 24 hrs by broth microdilution method; format: functional; details: Aspergillus fumigatus, 231, 24 h; procedure, shortened: as §3
# [9] = system: Staphylococcus epidermidis; assay: Antibacterial activity against Staphylococcus epidermidis H 6966/08 after 24 hrs by broth microdilution method; format: functional; details: H 6966/08, 24 h; procedure, shortened: as §2
# Escherichia coli = assay: Antibacterial activity against Escherichia coli CCM 4517 at 500 micromol/L after 24 to 48 hrs by broth microdilution method; format: functional, organism-based; procedure, shortened: as §2
# Mycobacterium kansasii [10] = assay: Antimycobacterial activity against Mycobacterium kansasii My 235/80 after 21 days; format: functional; details: My 235/80, 504 h; procedure, shortened: as §4
# Trichosporon asahii [11] = assay: Antifungal activity against Trichosporon asahii 1188 after 48 hrs by broth microdilution method; format: functional; details: Trichosporon asahii, 1188, 48 h; procedure, shortened: as §3
# [12] = system: Staphylococcus epidermidis; assay: Antibacterial activity against Staphylococcus epidermidis H 6966/08 after 48 hrs by broth microdilution method; format: functional; details: H 6966/08, 48 h; procedure, shortened: as §2
# Pseudomonas aeruginosa = assay: Antibacterial activity against Pseudomonas aeruginosa CCM 1961 at 500 micromol/L after 24 to 48 hrs by broth microdilution method; format: functional, organism-based; procedure, shortened: as §2
# Aspergillus fumigatus [13] = assay: Antifungal activity against Aspergillus fumigatus 231 after 48 hrs by broth microdilution method; format: functional; details: Aspergillus fumigatus, 231, 48 h; procedure, shortened: as §3
# Pichia kudriavzevii [14] = assay: Antifungal activity against Candida krusei E28 after 48 hrs by broth microdilution method; format: functional; details: E28, 48 h; procedure, shortened: as §3
# Nakaseomyces glabratus = assay: Antifungal activity against Candida glabrata 20/I at 500 micromol/L after 24 to 48 hrs by broth microdilution method; format: functional, organism-based; procedure, shortened: as §3
# [15] = system: Trichophyton mentagrophytes; assay: Antifungal activity against Trichophyton mentagrophytes 445 after 72 hrs by broth microdilution method; format: functional; details: Trichophyton mentagrophytes, 445, 72 h; procedure, shortened: as §1
# Klebsiella pneumoniae [16] = assay: Antibacterial activity against Klebsiella pneumoniae D 11750/08 at 500 micromol/L after 24 to 48 hrs by broth microdilution method; format: functional, organism-based; procedure, shortened: as §2
# Staphylococcus aureus [17] = assay: Antibacterial activity against methicillin-resistant Staphylococcus aureus H 5996/08 after 48 hrs by broth microdilution method; format: functional; details: H 5996/08, 48 h; procedure, shortened: as §2
# Staphylococcus aureus [18] = assay: Antibacterial activity against methicillin-resistant Staphylococcus aureus H 5996/08 after 24 hrs by broth microdilution method; format: functional; details: H 5996/08, 24 h; procedure, shortened: as §2
# Candida tropicalis = assay: Antifungal activity against Candida tropicalis 156 at 500 micromol/L after 24 to 48 hrs by broth microdilution method; format: functional, organism-based; procedure, shortened: as §3
# Candida albicans [19] = assay: Antifungal activity against Candida albicans ATCC 44859 after 48 hrs by broth microdilution method; format: functional; details: ATCC 44859, 48 h; procedure, shortened: as §3
# Mycobacterium kansasii [20] = assay: Antimycobacterial activity against Mycobacterium kansasii 6509/96 after 14 days; format: functional; details: 6509/96, 336 h; procedure, shortened: as §4
# Enterococcus sp. = assay: Antibacterial activity against Enterococcus sp. J 14365/08 at 500 micromol/L after 24 to 48 hrs by broth microdilution method; format: functional, organism-based; procedure, shortened: as §2
# Trichosporon asahii [21] = assay: Antifungal activity against Trichosporon asahii 1188 after 24 hrs by broth microdilution method; format: functional; details: Trichosporon asahii, 1188, 24 h; procedure, shortened: as §3
# Mycobacterium avium [22] = assay: Antimycobacterial activity against isoniazid, rifampicin, ethambutol and ofloxacin-resistant Mycobacterium avium My 330/88 after 21 days; format: functional; details: My 330/88, 504 h; procedure, shortened: as §4
# Lichtheimia corymbifera [23] = assay: Antifungal activity against Absidia corymbifera 272 after 48 hrs by broth microdilution method; format: functional; details: Lichtheimia corymbifera, 272, 48 h; procedure, shortened: as §3
# Mycobacterium kansasii [24] = assay: Antimycobacterial activity against Mycobacterium kansasii My 235/80 after 7 days; format: functional; details: My 235/80, 168 h; procedure, shortened: as §4
# HepG2 = assay: Cytotoxicity against human HepG2 cells after 24 hrs by CellTiter assay; format: cell-based; details: HepG2, 24 h
# Procedure, shortened: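 HepG2 cells (passage 27–33) in MEM with 10% FBS, L-glutamine and NEAA, seeded at 1×10^4 per well. Treated next day with compounds at 0.1–100 µM (or 0.1–25 µmol/L), triplicates, <1% DMSO, for 24 h at 37 °C, 5% CO2. MTS reagent added for 2 h, absorbance read at 490 nm. IC50 taken against untreated (100%) and 10% DMSO (0%) controls.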
# Staphylococcus aureus [25] = assay: Antibacterial activity against Staphylococcus aureus CCM 4516/08 after 48 hrs by broth microdilution method; format: functional; details: CCM 4516/08, 48 h; procedure, shortened: as §2
# [26] = system: Mycobacterium tuberculosis; assay: Antimycobacterial activity against Mycobacterium tuberculosis H37Rv My 331/88 after 14 days; format: functional; details: H37Rv My 331/88, 336 h; procedure, shortened: as §4
# Klebsiella pneumoniae [27] = assay: Antibacterial activity against ESBL-positive Klebsiella pneumoniae J 14368/08 at 500 micromol/L after 24 to 48 hrs by broth microdilution method; format: functional, organism-based; procedure, shortened: as §2
# [28] = system: Mycobacterium tuberculosis; assay: Antimycobacterial activity against Mycobacterium tuberculosis H37Rv My 331/88 after 21 days; format: functional; details: H37Rv My 331/88, 504 h; procedure, shortened: as §4
# Pichia kudriavzevii [29] = assay: Antifungal activity against Candida krusei E28 after 24 hrs by broth microdilution method; format: functional; details: E28, 24 h; procedure, shortened: as §3
# Lichtheimia corymbifera [30] = assay: Antifungal activity against Absidia corymbifera 272 after 24 hrs by broth microdilution method; format: functional; details: Lichtheimia corymbifera, 272, 24 h; procedure, shortened: as §3
Structure (SMILES),MIC50 [1] [µM],MIC95 (Staphylococcus aureus [2]) [µM],MIC80 (Candida albicans [3]) [µM],MIC (Mycobacterium kansasii [4]) [µM],MIC (Mycobacterium kansasii [5]) [µM],MIC (Mycobacterium kansasii [6]) [µM],MIC (Mycobacterium avium [7]) [µM],MIC50 (Aspergillus fumigatus [8]) [µM],MIC95 [9] [µM],Activity (Escherichia coli),MIC (Mycobacterium kansasii [10]) [µM],MIC80 (Trichosporon asahii [11]) [µM],MIC95 [12] [µM],Activity (Pseudomonas aeruginosa),MIC50 (Aspergillus fumigatus [13]) [µM],MIC80 (Pichia kudriavzevii [14]) [µM],Activity (Nakaseomyces glabratus),MIC50 [15] [µM],Activity (Klebsiella pneumoniae [16]),MIC95 (Staphylococcus aureus [17]) [µM],further results
CCOP(=O)(OCC)Oc1ccc(Cl)cc1C(=O)Nc1ccc(Cl)cc1,500,62.5,> 500,8,8,8,8,> 500,125,inactive,8,> 500,250,inactive,> 500,> 500,inactive,500,inactive,250,MIC95 (Staphylococcus aureus [18]): 125 µM; Activity (Candida tropicalis): inactive; MIC80 (Candida albicans [19]): > 500 µM; MIC (Mycobacterium kansasii [20]): 8 µM; Activity (Enterococcus sp.): inactive; MIC80 (Trichosporon asahii [21]): > 500 µM; MIC (Mycobacterium avium [22]): 8 µM; MIC50 (Lichtheimia corymbifera [23]): > 500 µM; MIC (Mycobacterium kansasii [24]): 8 µM; IC50 (HepG2): 13 µM; MIC95 (Staphylococcus aureus [25]): 125 µM; MIC [26]: 4 µM; Activity (Klebsiella pneumoniae [27]): inactive; MIC [28]: 4 µM; MIC80 (Pichia kudriavzevii [29]): > 500 µM; MIC50 (Lichtheimia corymbifera [30]): > 500 µM
CCOP(=O)(OCC)Oc1cc(Cl)ccc1C(=O)Nc1ccc(F)cc1,500,250,> 500,16,16,32,32,> 500,> 500,inactive,16,> 500,> 500,inactive,> 500,> 500,inactive,500,inactive,> 500,MIC95 (Staphylococcus aureus [18]): > 500 µM; Activity (Candida tropicalis): inactive; MIC80 (Candida albicans [19]): > 500 µM; MIC (Mycobacterium kansasii [20]): 32 µM; Activity (Enterococcus sp.): inactive; MIC80 (Trichosporon asahii [21]): > 500 µM; MIC (Mycobacterium avium [22]): 32 µM; MIC50 (Lichtheimia corymbifera [23]): > 500 µM; MIC (Mycobacterium kansasii [24]): 16 µM; IC50 (HepG2): 33.8 µM; MIC95 (Staphylococcus aureus [25]): 500 µM; MIC [26]: 16 µM; Activity (Klebsiella pneumoniae [27]): inactive; MIC [28]: 16 µM; MIC80 (Pichia kudriavzevii [29]): > 500 µM; MIC50 (Lichtheimia corymbifera [30]): > 500 µM
CCOP(=O)(OCC)Oc1ccc(Br)cc1C(=O)Nc1ccc(F)cc1,500,> 500,> 500,8,16,16,32,> 500,> 500,inactive,16,> 500,> 500,inactive,> 500,> 500,inactive,500,inactive,500,MIC95 (Staphylococcus aureus [18]): 500 µM; Activity (Candida tropicalis): inactive; MIC80 (Candida albicans [19]): > 500 µM; MIC (Mycobacterium kansasii [20]): 8 µM; Activity (Enterococcus sp.): inactive; MIC80 (Trichosporon asahii [21]): > 500 µM; MIC (Mycobacterium avium [22]): 32 µM; MIC50 (Lichtheimia corymbifera [23]): > 500 µM; MIC (Mycobacterium kansasii [24]): 8 µM; IC50 (HepG2): 7.4 µM; MIC95 (Staphylococcus aureus [25]): > 500 µM; MIC [26]: 8 µM; Activity (Klebsiella pneumoniae [27]): inactive; MIC [28]: 8 µM; MIC80 (Pichia kudriavzevii [29]): > 500 µM; MIC50 (Lichtheimia corymbifera [30]): > 500 µM
